TAAR1 ag: agonists of human TAAR1. CHO RD-HGA16 TAAR1, Fluo-8 calcium fluorescence; vehicle wells 0%, saturating PEA agonist 100%. activation, % at 3 µM. 360,000 tested, 0.99% active. AID 624467;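 active means activation above the mean activation of all test compounds in the run plus 3 SD, cut at about 38% in these data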
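test system = CHO RD-HGA16 cells carrying human TAAR1 plus Gα16 | schedule = 17-24 h seeding, 75 min 37 °C dye, 30 min RT | compound dosing = 3 µM single concentration | control set = DMSO and PEA EC100 | replicates = n 1 | signal = Fluo-8 fluorescence, 5 s baseline then 140 s kinetic read | measure = percent activation vs PEA EC100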
TAAR1 antagonist: antagonists of human TAAR1; inhibition, % at 3 µM; AID 624466; 360,000 tested, 1.5% active; CHO RD-HGA16 TAAR1, Fluo-8 calcium fluorescence, antagonist; Q96RJ0;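 active means inhibition above a per-plate cutoff, the mean inhibition of test compounds on that plate plus 3 SD, cut at about 49% in these data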;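 further: 0% = DMSO plus EC80 beta-PEA response and 100% = DMSO alone without agonist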
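Test system – hTAAR1-expressing CHO RD-HGA16 cells, Gα16-coupled · Reagent – β-PEA at EC80 concentration, post-compound challenge · Compound dosing – 3 µM, single point · Timing – 140 s kinetic read after compound, 140 s after agonist · Detection – Fluo-8 intracellular calcium dye fluorescence, real-time kinetic reads · Control set – DMSO and EC80 PEA controls · Repeats – n of 1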
CHO parental Ca: counter-screen: ATP calcium response change in parental CHO cells. parental CHO-K1, ATP-induced calcium, Fluo-8 fluorescence. inhibition, % at 5.6 µM. 330,000 tested, 0.63% active. AID 463079;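 active means inhibition above that plate's mean sample inhibition plus 3 SD, cut at about 26% in these data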;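 further: 0% = ATP-challenged DMSO wells and 100% = DMSO wells without ATP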
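Measured by: calcium-sensitive Fluo-8 fluorescence / Test system: CHO parental line / Controls: ATP-challenged DMSO wells low, unchallenged DMSO wells high / Measure: % inhibition / Compound: single nominal dose of 5.6 µM per compound / Replicates: single well per compound, no replicates / Reagent: ATP as calcium-mobilizing challenge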
OX1R antag-1: antagonists of human orexin 1 receptor. O43613. CHO/OX1R cells, Fluo-8 calcium fluorescence, orexin A. inhibition, % at 5 µM. 330,000 tested, 0.43% active;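 active means inhibition above its plate's threshold, mean inhibition of all tested compounds on the plate plus 3 SD, cut at about 37% in these data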;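 further: 0% = orexin A challenge wells and 100% = SB-334867-A antagonist wells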
Target sequence (O43613 whole entry, looked up): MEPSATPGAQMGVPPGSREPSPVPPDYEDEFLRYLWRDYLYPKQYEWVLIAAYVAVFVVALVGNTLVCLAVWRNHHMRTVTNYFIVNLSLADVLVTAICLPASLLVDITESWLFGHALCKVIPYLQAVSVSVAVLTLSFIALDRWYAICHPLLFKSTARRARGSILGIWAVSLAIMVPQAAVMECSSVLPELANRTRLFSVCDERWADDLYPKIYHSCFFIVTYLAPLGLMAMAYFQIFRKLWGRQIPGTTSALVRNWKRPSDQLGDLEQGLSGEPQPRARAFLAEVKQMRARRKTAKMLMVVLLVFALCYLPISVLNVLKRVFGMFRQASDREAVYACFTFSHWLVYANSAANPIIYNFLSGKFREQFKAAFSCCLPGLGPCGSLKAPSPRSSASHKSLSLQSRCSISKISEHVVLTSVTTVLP
GPR7 antag: human neuropeptides B/W receptor 1 antagonism. P48145. GPR7-expressing cells, fluorescence antagonist assay. inhibition, % at 4.4 µM. 290,000 tested, 1.1% active; in the data active means inhibition above about 16%, passing the limit was not always enough;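 further: cells stimulated with the agonist NPW; 0% = agonist with vehicle and 100% = vehicle without agonist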
OX1R antag-2: antagonists of human orexin 1 receptor (OX1R). O43613. OX1R-expressing cells, FRET antagonist read-out. inhibition, % at 6.6 µM. 330,000 tested, 1.8% active. AID 485270; in the data active means inhibition mostly above about 38%, no sharp cut-off; inactive means mostly below about 40%;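 further: 0% = agonist challenge alone and 100% = reference antagonist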
TAAR1 ag conf: confirmation of human TAAR1 agonists. activation, % at 3 µM. CHO RD-HGA16 TAAR1, Fluo-8 calcium fluorescence; scaled: DMSO 0%, maximal phenethylamine 100%. 2,400 tested, 82% active. shares compounds with TAAR1 ag;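 active means activation above a cutoff set at the run's mean compound activation plus 3 SD, cut at about 39% in these data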
Ga16 nonsel ag: counter-screen for TAAR1 agonists: nonselective agonists in parental cells | shares compounds with TAAR1 ag | CHO-Ga16 parental, Fluo-8 calcium fluorescence; normalized to maximal ATP response, DMSO zero | activation, % at 3 µM | 2,400 tested, 50% active;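 active means activation above the run cutoff, the mean activation over all tested wells plus 3 SD, cut at about 12% in these data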;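 further: 0% = DMSO wells and 100% = maximal ATP response on the peak over basal ratio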
TAAR1 desensitize: TAAR1 response desensitization, agonist counter-screen; shares compounds with TAAR1 ag; CHO RD-HGA16 hTAAR1, Fluo-8 calcium, beta-PEA response inhibition; inhibition, % at 3 µM; 2,400 tested, 46% active;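 active means inhibition above the run cutoff, the mean inhibition of all test compounds plus 3 SD, cut at about 49% in these data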;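 further: beta-PEA stimulus applied at its EC80; loss of beta-PEA calcium signal after compound pretreatment read as receptor desensitization; 0% = DMSO with beta-PEA at EC80 and 100% = DMSO alone without agonist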
Ga16 nonsel ant: counter-screen for TAAR1 agonists: nonselective Ga16 antagonists; shares compounds with TAAR1 ag; CHO-Ga16 ATP-induced calcium, Fluo-8 fluorescence; inhibition, % at 3 µM; 2,400 tested, 39% active; AID 651952;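 active means inhibition above the plate's mean compound inhibition plus 3 SD, computed per plate, cut at about 22% in these data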;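 further: 0% = EC80 ATP with DMSO and 100% = DMSO wells without ATP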
An asterisk follows results filed as active. Only some compounds are listed: those with a hit (about 4.6% of all), similar ones and a draw of the others.

Screening c1ccc(CN(CC2=NCCN2)c2ccccc2)cc1 returned TAAR1 ag 65.9*, TAAR1 antagonist -2.9, CHO parental Ca -1.6, OX1R antag-1 -9.5, GPR7 antag -6.2, OX1R antag-2 16.9, TAAR1 ag conf 91.5*, Ga16 nonsel ag 3.4, TAAR1 desensitize 67.0* and Ga16 nonsel ant 11.7.
Screening CC1Cc2ccccc2N1C(=O)CN1C(=O)NC(C)(c2ccc3c(c2)OCCO3)C1=O (stereo not drawn) returned TAAR1 ag 52.7*, TAAR1 antagonist -5.0, CHO parental Ca -14.2, OX1R antag-1 -17.4, GPR7 antag 13.2, OX1R antag-2 10.1, TAAR1 ag conf 43.1*, Ga16 nonsel ag 9.2, TAAR1 desensitize 4.4 and Ga16 nonsel ant 9.1.
Screening CC1CCN(c2ccc3c(c2)S(=O)(=O)c2cccc(C(=O)NCc4cccc(F)c4)c2C3=O)CC1 returned TAAR1 ag 67.1*, TAAR1 antagonist 91.4*, CHO parental Ca -8.3, OX1R antag-1 23.3, OX1R antag-2 8.1, TAAR1 ag conf 25.9, Ga16 nonsel ag 35.7*, TAAR1 desensitize 59.8* and Ga16 nonsel ant 62.5*.
Screening CC1=CC(C)(C)N(C(=O)c2ccccc2)c2ccccc21 returned TAAR1 ag 25.6, TAAR1 antagonist 11.9, CHO parental Ca -6.3, OX1R antag-1 -20.8, GPR7 antag -8.0 and OX1R antag-2 10.0.
`O=C(Nc1ccc(OCc2ccccc2)cc1)c1cccnc1` gave TAAR1 ag 87.8*, TAAR1 antagonist 56.7*, CHO parental Ca 11.9, OX1R antag-1 -1.4, GPR7 antag 12.7, OX1R antag-2 42.0, TAAR1 ag conf 94.5*, Ga16 nonsel ag 30.5*, TAAR1 desensitize 75.4* and Ga16 nonsel ant 25.7*.
O=C(Nc1cccnc1)c1cc(Br)c(Br)s1 was read as TAAR1 ag 91.3*, TAAR1 antagonist 48.4, CHO parental Ca -1.3, OX1R antag-1 -22.7, OX1R antag-2 32.2, TAAR1 ag conf 74.9*, Ga16 nonsel ag 59.3*, TAAR1 desensitize 50.3* and Ga16 nonsel ant 23.0*.
C[C@H](CO)N1C[C@H](C)[C@H](CN(C)S(=O)(=O)c2ccc(F)cc2)OCc2cnnn2CCCC1=O was read as TAAR1 ag 6.4 and TAAR1 antagonist -6.7.
`O=C(NCCc1ccccc1F)C1CC(=O)N(c2cccc(C(F)(F)F)c2)C1` (stereo not drawn) gave TAAR1 ag 5.9 and TAAR1 antagonist -13.7.
O=C(CSC1=NS(=O)(=O)c2ccccc2N1)NCCc1ccccc1 was read as TAAR1 ag 88.9*, TAAR1 antagonist 71.2*, CHO parental Ca -6.7, OX1R antag-1 -3.4, OX1R antag-2 18.5, TAAR1 ag conf 89.2*, Ga16 nonsel ag 7.1, TAAR1 desensitize 74.9* and Ga16 nonsel ant 5.1.
O=C1CN(S(=O)(=O)c2cccc(Cl)c2Cl)c2ccccc2N1 was read as TAAR1 ag 0.4, TAAR1 antagonist -3.8, CHO parental Ca -13.1, OX1R antag-1 -6.1, GPR7 antag -9.6 and OX1R antag-2 10.3.
O=C(Nc1ccc(Cl)c([N+](=O)[O-])c1)c1ccc(NCCCN2CCOCC2)c([N+](=O)[O-])c1 was read as TAAR1 ag 75.5*, TAAR1 antagonist 91.1*, CHO parental Ca 42.4*, OX1R antag-1 1.4, GPR7 antag -6.6, OX1R antag-2 24.0, TAAR1 ag conf 76.8*, Ga16 nonsel ag 28.0*, TAAR1 desensitize 98.8* and Ga16 nonsel ant 35.2*.

Compound activity: PubChem, The Scripps Research Institute Molecular Screening Center
